Some results are limits rather than exact numbers.

In data set [1] the test system is SH-SY5Y cells. Briefly: comparative uptake study by confocal microscopy. The data set is classed as cell-based, human. Particulars: 0.1 μM, 4 h at 37°C, 3 fields per slide.
For data set [2], the system named is SH-SY5Y cells. Put plainly: time course of agent uptake by confocal microscopy. The data set is classed as cell-based, human. Particulars: 0.1 μM, 37°C.
The test system of data set [3] is CHO-K1 cells. Briefly: comparative uptake study by confocal microscopy, negative control cells. The data set is classed as cell-based, Chinese hamster.
The test system of data set [4] is SH-SY5Y cells. Briefly: live cell co-localization with RFP-labeled Rab5 in early endosomes. The data set is classed as cell-based, human. The note with it: 0.1 μM, 1 h at 37°C, intensities along the x-axis, Amira 5 software.
Data set [5] has as its system SH-SY5Y cells. Briefly: specificity of uptake by flow cytometry. In kind it is cell-based, human. The note with it: 0.1 μM, 6 h at 37°C, three replicate experiments. For orientation: A flow cytometer gives signals particle by particle.
The test system of data set [6] is CHO-K1 cells. Briefly: specificity of uptake by flow cytometry, negative control cells. In kind it is cell-based, Chinese hamster. The note with it: all concentrations (0.1, 0.2, 0.35, 0.5 μM), 6 h at 37°C.
In data set [7] the test system is SH-SY5Y cells. Briefly: Vybrant MTT Cell Proliferation Assay. The data set is classed as cell-based, human. Particulars: SH-SY5Y cells, 0.1, 0.5 and 1 μM, 12 h at 37°C, absorbance at 540 nm. In outline: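 SH-SY5Y cells, maintained in 1:1 DMEM:F12 with 10% FBS at 37°C under 5% CO2, seeded at 2 × 10^4 cells/well and grown overnight in phenol red-free DMEM:F12. Exposed to test compound (0.1, 0.5, 1 μM) for 12 h at 37°C, then to MTT 1 mg/mL for 4 h. Formazan dissolved in Me2SO; absorbance read at 540 nm against untreated control cells.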

“Ala-D-Ala-Gly-N-MePhe-Ser-AEEA-CAT GGT GCT CAC-AEEA-Cys-AlexaFluor488 [WT4786]”: the “uptake in SH-SY5Y cells relative to the specific WT4879” value in data set [1] is recorded as ~ 20%.

For `Cc1cn(CC(=O)N(CCNC(=O)CN(CCNC(=O)CN(CCNC(=O)CN(CCNC(=O)CN(CCNC(=O)CN(CCNC(=O)CN(CCNC(=O)CN(CCNC(=O)CN(CCNC(=O)COCCOCCNC(=O)[C@H](CO)NC(=O)[C@H](Cc2ccccc2)N(C)C(=O)CNC(=O)[C@@H](C)NC(=O)[C@@H](N)Cc2ccc(O)cc2)C(=O)Cn2ccc(N)nc2=O)C(=O)Cn2cnc3c(N)ncnc32)C(=O)Cn2cc(C)c(=O)[nH]c2=O)C(=O)Cn2cnc3c(=O)[nH]c(N)nc32)C(=O)Cn2cnc3c(=O)[nH]c(N)nc32)C(=O)Cn2cc(C)c(=O)[nH]c2=O)C(=O)Cn2cnc3c(=O)[nH]c(N)nc32)C(=O)Cn2ccc(N)nc2=O)CC(=O)NCCN(CC(=O)NCCN(CC(=O)NCCN(CC(=O)NCCOCCOCC(=O)N[C@@H](CSC2CC(=O)N(CCCCCNC(=O)c3ccc(-c4c5ccc(=N)c(S(=O)(=O)O)c-5oc5c(S(=O)(=O)O)c(N)ccc45)c(C(=O)O)c3)C2=O)C(=O)O)C(=O)Cn2ccc(N)nc2=O)C(=O)Cn2cnc3c(N)ncnc32)C(=O)Cn2ccc(N)nc2=O)c(=O)[nH]c1=O` (stereo partly drawn) [WT4879, Tyr-D-Ala-Gly-N-MePhe-Ser-AEEA-CAT GGT GCT CAC-AEEA-Cys-AlexaFluor488], the “time course of uptake intensity” value in data set [2] (0-12 h, ImageJ, three regions of interest) was “increased with time up to 4 h, leveling off thereafter”. The “uptake at 0.25 and 0.5 h” value in data set [2] (data not shown) is listed as “No significant uptake”. Besides, the “uptake after 1 h” value in data set [2] (uniformly distributed in the cytoplasm) is on record as “taken up strongly”. The “uptake in CHO-K1 cells relative to SH-SY5Y cells” value in data set [3] (0.1 μM, 4 h at 37°C, confocal microscopy, 3 fields per slide) is on record as ~ 21%. The “non-specific uptake in control cell-line CHO-K1” value in data set [3] (conclusion, in words) is on record as “minimal non-specific uptake”. The “overlap of AlexaFluor 488 intensity with RFP-labeled Rab5 intensity” value in data set [4] is listed as > 95%. In addition, the “uptake of WT4879 relative to WT4786 (ratio of specific over non-specific uptake)” value in data set [5] is ~ 5 fold. In addition, the “specificity ratio (WT4879 vs WT4786 uptake)” value in data set [6] is given as 1 ± 0.3. Moreover, the “cellular toxicity (MTT cell viability)” value in data set [7] was “No cellular toxicity was observed”.

The values above are taken from publication PMC3288683 (Bioconjugate Chemistry, 2012).
